Assay results as given in ChEMBL document CHEMBL4334454, “Alkaloids Purified from Aristotelia chilensis Inhibit the Human α3β4 Nicotinic Acetylcholine Receptor with Higher Potencies Compared with the Human α4β2 and α7 Subtypes” (J Nat Prod, 2019).
Activity calls are given as the source filed them. No cut-off for these calls is given here.

Tests used:
Format in all cases: cell-based
[1] = molecular target: T1, Neuronal acetylcholine receptor; alpha4/beta2 (Homo sapiens, UniProt P17787+P43681); assay: Agonist activity at human AChR alpha4beta2 transfected in human HEK293 cells assessed as increase in calcium influx incubated for 1 hr by fluo-4 dye based assay
[2] = molecular target: T2, Neuronal acetylcholine receptor subunit alpha-7 (Homo sapiens, UniProt P36544); assay: Agonist activity at human AChR alpha7 transfected in rat GH3 cells assessed as increase in calcium influx incubated for 1 hr by fluo-4 dye based assay
[3] = molecular target: T3, Neuronal acetylcholine receptor; alpha3/beta4 (Homo sapiens, UniProt P30926+P32297); assay: Antagonist activity at human AChR alpha3beta4 transfected in human HEK293 cells assessed as decrease in epibatidine-induced calcium influx incubated for 1 hr by fluo-4 dye based assay
[4] = molecular target: T1, Neuronal acetylcholine receptor; alpha4/beta2; assay: Antagonist activity at human AChR alpha4beta2 transfected in human HEK293 cells assessed as decrease in epibatidine-induced calcium influx incubated for 1 hr by fluo-4 dye based assay
Outline: (§1)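 HEK293-hα3β4 or HEK293-hα4β2 cells were seeded 72 h ahead, kept in HBSS/1% FBS (pH 7.4) 16–24 h, and loaded with Fluo-4 plus 2.5 mM probenecid for 1 h at 37 °C. After washing, cells were pretreated 5 min with alkaloid at varied concentrations. 0.1 μM (±)-epibatidine was then added while fluorescence (488/510 nm) was recorded for 78 s. Responses were normalized to the maximal epibatidine response, mean ± SD (n = 3). IC50 and nH came from concentration–response curves.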

[5] = molecular target: T2, Neuronal acetylcholine receptor subunit alpha-7; assay: Antagonist activity at human AChR alpha7 transfected in rat GH3 cells assessed as decrease in epibatidine-induced calcium influx incubated for 1 hr by fluo-4 dye based assay
Outline: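 GH3-hα7 cells were seeded 72 h ahead, kept in HBSS/1% FBS (pH 7.4) 16–24 h, and loaded with Fluo-4 plus 2.5 mM probenecid for 1 h at 37 °C. After washing, cells were pretreated 5 min with varied alkaloid concentrations. 1.0 μM (±)-epibatidine was then added while fluorescence (488/510 nm) was recorded for 78 s. Data were normalized to the maximal epibatidine response, mean ± SD (n = 3). IC50 and nH were fitted.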

[6] = molecular target: T3, Neuronal acetylcholine receptor; alpha3/beta4; assay: Antagonist activity at human AChR alpha3beta4 transfected in human HEK293 cells assessed as decrease in epibatidine-induced calcium influx at 100 uM incubated for 1 hr by fluo-4 dye based assay relative to control; outline: as §1
[7] = molecular target: T1, Neuronal acetylcholine receptor; alpha4/beta2; assay: Antagonist activity at human AChR alpha4beta2 transfected in human HEK293 cells assessed as decrease in epibatidine-induced calcium influx at 10 to 100 uM incubated for 1 hr by fluo-4 dye based assay relative to control; outline: as §1
[8] = molecular target: T2, Neuronal acetylcholine receptor subunit alpha-7; assay: Antagonist activity at human AChR alpha7 transfected in […] cells assessed as decrease in epibatidine-induced calcium influx at 10 to 100 uM incubated for 1 hr by fluo-4 dye based assay relative to control
Homo sapiens [9] = organism: Homo sapiens; assay: Selectivity index, ratio of IC50 for human AChR alpha4beta2 transfected in human HEK293 cells to IC50 for human AChR alpha3beta4 transfected in human HEK293 cells
Homo sapiens [10] = organism: Homo sapiens; assay: Selectivity index, ratio of IC50 for human AChR alpha7 transfected in rat GH3 cells to IC50 for human AChR alpha3beta4 transfected in human HEK293 cells

T1 sequence (P17787 whole entry): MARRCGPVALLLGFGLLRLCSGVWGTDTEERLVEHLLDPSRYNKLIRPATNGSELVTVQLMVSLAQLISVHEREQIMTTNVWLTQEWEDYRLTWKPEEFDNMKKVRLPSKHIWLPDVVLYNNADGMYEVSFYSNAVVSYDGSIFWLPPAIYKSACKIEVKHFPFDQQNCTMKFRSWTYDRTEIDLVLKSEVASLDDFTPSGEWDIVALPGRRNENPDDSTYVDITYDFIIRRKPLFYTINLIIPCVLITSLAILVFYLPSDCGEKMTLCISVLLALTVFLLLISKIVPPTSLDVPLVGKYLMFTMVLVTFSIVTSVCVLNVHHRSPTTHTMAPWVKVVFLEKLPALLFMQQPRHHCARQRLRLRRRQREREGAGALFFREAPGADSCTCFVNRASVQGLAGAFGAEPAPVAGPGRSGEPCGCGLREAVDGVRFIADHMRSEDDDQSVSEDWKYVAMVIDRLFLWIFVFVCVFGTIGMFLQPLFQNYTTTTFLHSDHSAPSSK
T1 sequence (P43681 whole entry): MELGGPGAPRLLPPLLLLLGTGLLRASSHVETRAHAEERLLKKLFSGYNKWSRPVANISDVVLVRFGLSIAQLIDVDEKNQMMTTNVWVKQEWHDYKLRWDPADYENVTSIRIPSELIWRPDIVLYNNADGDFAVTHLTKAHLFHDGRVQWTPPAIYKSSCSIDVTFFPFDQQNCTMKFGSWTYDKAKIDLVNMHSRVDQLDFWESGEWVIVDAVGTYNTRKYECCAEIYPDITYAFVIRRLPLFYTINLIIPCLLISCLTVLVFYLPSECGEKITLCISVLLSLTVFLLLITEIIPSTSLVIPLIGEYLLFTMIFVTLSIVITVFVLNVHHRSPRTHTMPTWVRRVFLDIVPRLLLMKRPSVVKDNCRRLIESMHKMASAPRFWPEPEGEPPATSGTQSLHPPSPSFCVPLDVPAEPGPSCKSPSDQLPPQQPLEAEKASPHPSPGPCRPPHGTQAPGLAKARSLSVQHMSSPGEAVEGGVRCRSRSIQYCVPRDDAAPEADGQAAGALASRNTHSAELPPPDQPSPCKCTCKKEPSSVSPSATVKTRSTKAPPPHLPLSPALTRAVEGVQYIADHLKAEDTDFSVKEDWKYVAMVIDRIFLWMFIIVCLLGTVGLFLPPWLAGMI
T2 sequence (P36544 whole entry): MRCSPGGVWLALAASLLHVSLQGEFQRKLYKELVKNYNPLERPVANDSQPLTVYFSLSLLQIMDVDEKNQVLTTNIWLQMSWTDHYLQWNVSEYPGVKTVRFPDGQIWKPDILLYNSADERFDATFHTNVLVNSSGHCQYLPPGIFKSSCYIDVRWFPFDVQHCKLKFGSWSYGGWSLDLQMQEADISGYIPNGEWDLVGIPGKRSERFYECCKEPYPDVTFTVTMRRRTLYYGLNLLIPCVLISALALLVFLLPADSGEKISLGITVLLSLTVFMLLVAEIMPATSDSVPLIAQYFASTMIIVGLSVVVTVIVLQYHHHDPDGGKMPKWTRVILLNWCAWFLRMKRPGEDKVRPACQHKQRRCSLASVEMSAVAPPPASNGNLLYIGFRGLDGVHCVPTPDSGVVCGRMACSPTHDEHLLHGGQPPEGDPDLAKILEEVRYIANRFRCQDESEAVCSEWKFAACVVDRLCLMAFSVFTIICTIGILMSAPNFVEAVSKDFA
T3 sequence (P30926 whole entry): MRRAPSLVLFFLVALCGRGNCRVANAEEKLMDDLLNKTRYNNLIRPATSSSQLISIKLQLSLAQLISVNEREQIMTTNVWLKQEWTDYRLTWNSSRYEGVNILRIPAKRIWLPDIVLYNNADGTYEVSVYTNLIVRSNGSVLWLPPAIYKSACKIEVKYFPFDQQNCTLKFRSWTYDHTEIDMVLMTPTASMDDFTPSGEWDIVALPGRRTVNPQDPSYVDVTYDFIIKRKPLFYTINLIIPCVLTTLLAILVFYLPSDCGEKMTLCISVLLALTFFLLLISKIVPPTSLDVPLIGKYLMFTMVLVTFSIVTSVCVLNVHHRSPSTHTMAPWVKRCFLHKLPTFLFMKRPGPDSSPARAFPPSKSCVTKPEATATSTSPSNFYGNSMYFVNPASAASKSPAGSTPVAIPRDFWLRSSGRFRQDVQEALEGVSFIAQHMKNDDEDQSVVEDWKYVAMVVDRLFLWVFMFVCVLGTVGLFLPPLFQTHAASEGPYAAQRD
T3 sequence (P32297 whole entry): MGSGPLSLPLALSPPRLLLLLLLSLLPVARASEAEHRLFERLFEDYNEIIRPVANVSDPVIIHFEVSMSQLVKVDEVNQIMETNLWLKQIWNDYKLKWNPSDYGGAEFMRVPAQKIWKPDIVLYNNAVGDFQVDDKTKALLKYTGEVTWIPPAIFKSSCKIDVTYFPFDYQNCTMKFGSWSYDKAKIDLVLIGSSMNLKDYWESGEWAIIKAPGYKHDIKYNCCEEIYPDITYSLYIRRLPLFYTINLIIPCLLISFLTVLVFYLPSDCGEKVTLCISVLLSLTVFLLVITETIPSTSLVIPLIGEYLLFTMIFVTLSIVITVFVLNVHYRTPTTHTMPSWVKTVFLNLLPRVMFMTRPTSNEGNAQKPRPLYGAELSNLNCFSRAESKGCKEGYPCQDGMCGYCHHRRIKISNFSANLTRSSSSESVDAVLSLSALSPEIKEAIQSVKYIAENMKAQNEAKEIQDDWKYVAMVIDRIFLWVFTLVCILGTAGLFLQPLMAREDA

Structure (SMILES)	Activity [1]	Activity [2]	IC50 [3] [µM]	IC50 [4] [µM]	IC50 ([5]; gh3)	inhibition [6] [%]	inhibition [7]	inhibition [8]	IC50 ([5]; read-out: IC50) [µM]	Ratio IC50 (Homo sapiens [9])	Ratio IC50 (Homo sapiens [10])
CC1(C)[C@@H]2C[C@@H]3[C@H]4C[C@@]5(Nc6ccccc6[C@@H]5N41)[C@]3(C)CC2=O	inactive	inactive	167	145	Not Active	40	inactive	inactive	–	–	–
Clc1ccc(C2C[C@@H]3CC[C@H]2N3)cn1 (mixture of isomers)	Active	Active	–	–	–	–	–	–	–	–	–
CC1(C)N[C@@H]2Cc3c([nH]c4ccccc34)[C@]3(C)CC[C@H]1C[C@H]23	inactive	inactive	0.4	3.4	–	–	100%	100%	27	8.4	67.5
CC1=CC[C@@H]2C[C@H]1[C@@H](c1ccnc3ccccc13)NC2(C)C	inactive	inactive	–	6.7	–	–	–	–	45.3	–	–
